In PMC12377214 (RSC Advances, 2025):
Several values for one entry are separate records, joined by “and”; a condition that tells them apart may be missing. Identical values can stand only once.

Key:
A498 (kidney carcinoma) = test: Antiproliferative SRB assay, A-498; type: cell-based, human; conditions: for IC50: Homo sapiens, A498, 72 h, read-out: pIC50 A-498 (converted); for Selectivity index (SI) A498: IC50 BALB/3T3 / IC50 A498
[1] = system: HepG-2 (hepatocellular carcinoma); test: Antiproliferative SRB assay, HepG2; type: cell-based, human; conditions: for IC50: Homo sapiens, HepG2, 72 h, read-out: pIC50 HepG2 (converted); for Selectivity index (SI) HepG2: IC50 BALB/3T3 / IC50 HepG2
[2] = system: MDA-MB-231 (breast adenocarcinoma); test: Antiproliferative SRB assay, MDA-MB-231; type: cell-based, human; conditions: for IC50: Homo sapiens, MDA-MB-231, 72 h, read-out: pIC50 MDA-MB-231 (converted); for Selectivity index (SI) MDA-MB-231: IC50 BALB/3T3 / IC50 MDA-MB-231
CDK6/Cyclin D3 = CDK6/Cyclin D3 (Homo sapiens, UniProt Q00534); test: In vitro CDK6 inhibitory assay; type: biochemical
Sequence of CDK6/Cyclin D3 (Q00534 whole entry): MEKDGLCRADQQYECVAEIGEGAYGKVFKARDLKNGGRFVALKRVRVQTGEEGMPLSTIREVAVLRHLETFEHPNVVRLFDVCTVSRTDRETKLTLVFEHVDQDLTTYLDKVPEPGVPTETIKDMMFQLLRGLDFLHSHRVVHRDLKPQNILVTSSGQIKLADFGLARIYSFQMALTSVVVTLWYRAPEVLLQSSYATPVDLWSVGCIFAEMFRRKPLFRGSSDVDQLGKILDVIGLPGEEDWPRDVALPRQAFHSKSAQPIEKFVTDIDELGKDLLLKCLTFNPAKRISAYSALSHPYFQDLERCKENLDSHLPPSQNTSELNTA
Sequence of CDK6/Cyclin D3 (P30281 whole entry partner): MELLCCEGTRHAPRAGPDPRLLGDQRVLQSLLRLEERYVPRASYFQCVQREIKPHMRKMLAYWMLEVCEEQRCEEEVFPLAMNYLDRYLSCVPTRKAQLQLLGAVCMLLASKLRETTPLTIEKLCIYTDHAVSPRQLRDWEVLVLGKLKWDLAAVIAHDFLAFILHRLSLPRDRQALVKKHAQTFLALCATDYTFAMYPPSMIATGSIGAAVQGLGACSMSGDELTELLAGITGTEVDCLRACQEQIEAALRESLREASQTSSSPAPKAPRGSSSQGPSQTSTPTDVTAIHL

VEGFR-2 = VEGFR-2 (Homo sapiens, UniProt P35968); test: In vitro VEGFR-2 kinase inhibitory assay; type: biochemical
Sequence of VEGFR-2 (P35968 20-1356): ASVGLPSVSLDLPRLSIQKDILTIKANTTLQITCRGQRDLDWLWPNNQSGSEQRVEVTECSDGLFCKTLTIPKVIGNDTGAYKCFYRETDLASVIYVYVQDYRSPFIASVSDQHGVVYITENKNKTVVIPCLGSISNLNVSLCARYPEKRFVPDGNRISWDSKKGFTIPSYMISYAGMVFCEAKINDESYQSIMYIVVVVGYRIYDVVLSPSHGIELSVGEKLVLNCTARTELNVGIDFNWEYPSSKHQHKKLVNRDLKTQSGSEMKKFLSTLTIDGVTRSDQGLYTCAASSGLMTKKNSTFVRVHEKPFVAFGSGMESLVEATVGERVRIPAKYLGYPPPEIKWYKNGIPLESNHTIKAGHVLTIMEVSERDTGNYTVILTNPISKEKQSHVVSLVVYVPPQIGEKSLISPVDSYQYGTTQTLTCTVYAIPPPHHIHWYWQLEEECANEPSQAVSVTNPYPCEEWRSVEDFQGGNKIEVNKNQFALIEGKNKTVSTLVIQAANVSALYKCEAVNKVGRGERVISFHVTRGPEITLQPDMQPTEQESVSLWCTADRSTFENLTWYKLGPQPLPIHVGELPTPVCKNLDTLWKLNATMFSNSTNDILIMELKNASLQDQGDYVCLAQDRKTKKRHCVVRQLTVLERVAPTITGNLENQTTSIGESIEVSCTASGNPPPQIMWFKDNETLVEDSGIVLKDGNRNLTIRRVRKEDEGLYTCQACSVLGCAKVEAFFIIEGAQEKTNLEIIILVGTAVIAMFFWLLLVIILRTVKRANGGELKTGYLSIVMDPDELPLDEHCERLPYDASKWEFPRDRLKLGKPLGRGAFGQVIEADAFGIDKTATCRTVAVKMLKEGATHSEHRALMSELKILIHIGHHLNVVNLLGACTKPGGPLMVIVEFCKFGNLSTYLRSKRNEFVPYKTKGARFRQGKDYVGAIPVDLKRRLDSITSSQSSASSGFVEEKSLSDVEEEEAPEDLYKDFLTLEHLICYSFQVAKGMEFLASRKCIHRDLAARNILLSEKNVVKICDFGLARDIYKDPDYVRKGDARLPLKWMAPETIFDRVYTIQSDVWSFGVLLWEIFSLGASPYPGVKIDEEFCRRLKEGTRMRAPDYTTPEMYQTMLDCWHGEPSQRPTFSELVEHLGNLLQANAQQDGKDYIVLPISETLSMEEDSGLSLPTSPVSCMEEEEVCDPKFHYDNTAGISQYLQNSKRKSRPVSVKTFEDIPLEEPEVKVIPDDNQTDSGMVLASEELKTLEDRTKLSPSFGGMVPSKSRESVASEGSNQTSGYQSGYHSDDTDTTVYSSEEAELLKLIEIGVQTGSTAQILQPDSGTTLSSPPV

xanthine oxidase (XO) [3] = biological target: T1, xanthine oxidase (XO) (Homo sapiens, UniProt P47989); test: Xanthine oxidase inhibition assay; type: biochemical
T1 sequence (P47989 whole entry, species assumed): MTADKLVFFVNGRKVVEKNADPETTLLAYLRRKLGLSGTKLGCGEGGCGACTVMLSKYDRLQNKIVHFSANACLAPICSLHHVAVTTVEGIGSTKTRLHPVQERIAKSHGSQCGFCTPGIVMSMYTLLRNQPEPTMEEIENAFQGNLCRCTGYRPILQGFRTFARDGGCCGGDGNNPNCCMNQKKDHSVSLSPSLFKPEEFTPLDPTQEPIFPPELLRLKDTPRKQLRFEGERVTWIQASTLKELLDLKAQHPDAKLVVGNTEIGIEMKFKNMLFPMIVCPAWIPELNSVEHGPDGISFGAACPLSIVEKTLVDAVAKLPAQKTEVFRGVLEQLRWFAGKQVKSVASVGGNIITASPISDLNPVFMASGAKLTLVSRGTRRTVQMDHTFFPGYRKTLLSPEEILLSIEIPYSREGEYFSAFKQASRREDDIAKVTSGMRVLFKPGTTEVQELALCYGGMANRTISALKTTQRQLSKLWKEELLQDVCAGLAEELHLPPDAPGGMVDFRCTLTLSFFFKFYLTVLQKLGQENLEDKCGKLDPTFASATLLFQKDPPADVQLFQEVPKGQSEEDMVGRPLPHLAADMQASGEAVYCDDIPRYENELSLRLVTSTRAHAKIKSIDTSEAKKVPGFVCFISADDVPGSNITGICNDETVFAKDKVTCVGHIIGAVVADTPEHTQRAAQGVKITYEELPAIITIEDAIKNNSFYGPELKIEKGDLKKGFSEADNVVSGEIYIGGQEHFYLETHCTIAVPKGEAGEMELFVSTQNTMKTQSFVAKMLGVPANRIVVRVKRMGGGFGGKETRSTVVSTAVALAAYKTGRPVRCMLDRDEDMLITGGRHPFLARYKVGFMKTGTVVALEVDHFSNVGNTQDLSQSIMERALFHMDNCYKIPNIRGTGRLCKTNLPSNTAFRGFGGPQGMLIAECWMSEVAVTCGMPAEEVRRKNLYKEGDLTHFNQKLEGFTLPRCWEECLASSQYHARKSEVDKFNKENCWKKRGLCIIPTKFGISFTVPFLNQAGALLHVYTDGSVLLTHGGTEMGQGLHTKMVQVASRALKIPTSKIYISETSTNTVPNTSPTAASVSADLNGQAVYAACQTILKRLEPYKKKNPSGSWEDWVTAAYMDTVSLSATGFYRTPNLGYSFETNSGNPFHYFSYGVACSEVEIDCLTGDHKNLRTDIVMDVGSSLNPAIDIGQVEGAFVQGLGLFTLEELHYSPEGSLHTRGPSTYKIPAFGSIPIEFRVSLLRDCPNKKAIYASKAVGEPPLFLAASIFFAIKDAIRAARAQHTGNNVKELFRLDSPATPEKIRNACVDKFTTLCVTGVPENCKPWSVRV

MV4-11 cell line [4] = test: Antiproliferative MTT assay, MV4-11; type: cell-based; conditions: Homo sapiens, MV4-11, read-out: Anti-proliferative IC50 MV4-11
Outline: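 MV4-11 cells grown in RPMI 1640 with stable glutamine, 10% FBS, 1.0 mM sodium pyruvate and penicillin/streptomycin at 37 °C, 5% CO2. Seeded at 2000 cells/well, then treated after 24 h with test compound (DMSO stock of 10 mg mL−1 diluted in medium; 0.1–100 μg mL−1) for 72 h. MTT added for 4 h, formazan dissolved in DMF, A570 read. IC50 calculated.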

MV4-11 cell line [5] = test: Cell cycle analysis; type: cell-based; conditions: for Cell percentage SubG1: control 7.12 ± 0.569; for Cell percentage G2/M: control 20.98 ± 0.614; for Cell percentage S: control 24.54 ± 2.475; for Cell percentage G0/G1: control 45.40 ± 3.051
xanthine oxidase (XO) [6] = biological target: T1, xanthine oxidase (XO); test: Kinetics of xanthine oxidase inhibition; type: biochemical; conditions: for V max: XO alone 2.25 / 2.21; for K m: XO alone Km 40
MV4-11 cell line [7] = conditions: MV4-11 cancer cell line; cited from earlier work

In the case of `O=C1C(=O)N(CCn2ncc3c(=O)[nH]cnc32)c2ccccc21` [6a, 1-[2-(1,5-Dihydro-4-oxopyrazolo[3,4-d]pyrimidin-1-yl)ethyl] indole-2,3-dione], the IC50 (A498 (kidney carcinoma)) is reported as 58.9 µM, the IC50 [1] is reported as 151 µM and the IC50 [2] is reported as 91.2 µM. The IC50 (CDK6/Cyclin D3) was 0.603 µM, the IC50 (VEGFR-2) was 0.309 µM and the IC50 (xanthine oxidase (XO) [3]) was 43.7 ± 5.51 µM.

For `O=C1C(=O)N(CCn2ncc3c(=O)[nH]cnc32)c2ccc(Cl)cc21` [6b, 5-Chloro-1-[2-(1,5-dihydro-4-oxopyrazolo[3,4-d]pyrimidin-1-yl)ethyl]indole-2,3-dione], the IC50 (A498 (kidney carcinoma)) was 16.2 µM, the “Selectivity index (SI) A498” value (A498 (kidney carcinoma)) was 2.03 and the IC50 [1] was 15.1 µM. The “Selectivity index (SI) HepG2” value [1] was 2.15, the IC50 [2] was 13.2 µM and the “Selectivity index (SI) MDA-MB-231” value [2] was 2.49. The IC50 (MV4-11 cell line [4]) was 5.85 µM, the “Cell percentage SubG1” value (MV4-11 cell line [5]; MV4-11, 1 μg mL^−1) was 3.48 ± 1.178% and the “Cell percentage G2/M” value (MV4-11 cell line [5]; MV4-11, 1 μg mL^−1) was 17.67 ± 1.285%. For the same compound, the “Cell percentage S” value (MV4-11 cell line [5]; MV4-11, 1 μg mL^−1) was 27.15 ± 3.651% and the “Cell percentage G0/G1” value (MV4-11 cell line [5]; MV4-11, 1 μg mL^−1) was 50.37 ± 4.619%.

`COc1ccc2c(c1)C(=O)C(=O)N2CCn1ncc2c(=O)[nH]cnc21` [6c, 1-[2-(1,5-Dihydro-4-oxopyrazolo[3,4-d]pyrimidin-1-yl)ethyl]5-methoxyindole-2,3-dione] gave an IC50 (A498 (kidney carcinoma)) of 30.2 µM, an IC50 [1] of 93.3 µM and an IC50 [2] of 47.9 µM.

With `O=C1C(=O)N(CCn2ncc3c(=O)[nH]cnc32)c2ccc(F)cc21` [6d, 5-Fluoro-1-[(2-(1,5-dihydro-4-oxopyrazolo[3,4-d]pyrimidin-1-yl)ethyl)]indole-2,3-dione] the IC50 (A498 (kidney carcinoma)) was 38.9 µM, the IC50 [1] was 61.7 µM and the IC50 [2] was 47.9 µM.

Work on `Nc1ncnc2c1ncn2CCN1C(=O)C(=O)c2ccccc21` [7a, 1-[2-(6-Amino-9H-purin-9-yl)ethyl]-2,3-dihydro-1H-indole-2,3-dione] yielded an IC50 [2] of 209 µM.

For `Nc1ncnc2c1ncn2CCN1C(=O)C(=O)c2cc(Cl)ccc21` [7b, 1-[2-(6-Amino-9H-purin-9-yl)ethyl]-5-chloro-2,3-dihydro-1H-indole-2,3-dione], the IC50 (A498 (kidney carcinoma)) was 52.5 µM, the “Selectivity index (SI) A498” value (A498 (kidney carcinoma)) was 1.37 and the IC50 [1] was 6.03 µM. The “Selectivity index (SI) HepG2” value [1] was 11.89, the IC50 [2] was 19.5 µM and the “Selectivity index (SI) MDA-MB-231” value [2] was 3.64. The IC50 (MV4-11 cell line [4]) was 11.8 µM, the “Increase in S phase relative to control” value (MV4-11 cell line [5]; MV4-11, 10 μg mL^−1, p < 0.05) was 1.49 fold and the “Cell percentage SubG1” value (MV4-11 cell line [5]; MV4-11, 10 μg mL^−1) was 6.15 ± 2.74% and 6.15 ± 2.739%. For the same compound, the “Cell percentage G2/M” value (MV4-11 cell line [5]; MV4-11, 10 μg mL^−1) was 13.32 ± 2.763%, the “Cell percentage S” value (MV4-11 cell line [5]; MV4-11, 10 μg mL^−1) was 36.66 ± 4.326% and the “Cell percentage G0/G1” value (MV4-11 cell line [5]; MV4-11, 10 μg mL^−1) was 44.36 ± 4.193%. It also gave an IC50 (CDK6/Cyclin D3) of 1.51 µM, an IC50 (VEGFR-2) of 0.513 µM and an IC50 (xanthine oxidase (XO) [3]) of 66.1 µM.

With `COc1ccc2c(c1)C(=O)C(=O)N2CCn1cnc2c(N)ncnc21` [7c, 1-[2-(6-Amino-9H-purin-9-yl)ethyl]-2,3-dihydro-5-methoxy-1H-indole-2,3-dione] the IC50 (A498 (kidney carcinoma)) was 182 µM, the IC50 [1] was 77.6 µM and the IC50 [2] was 135 µM.

`Nc1ncnc2c1ncn2CCN1C(=O)C(=O)c2cc(F)ccc21` [7d, 1-[2-(6-Amino-9H-purin-9-yl)ethyl]-2,3-dihydro-5-fluoro-1H-indole-2,3-dione] showed an IC50 (A498 (kidney carcinoma)) of 166 µM, an IC50 [1] of 17.4 µM and an IC50 [2] of 83.2 µM.

For `NC(=S)N/N=C1\C(=O)N(CCn2ncc3c(=O)[nH]cnc32)c2ccc(Cl)cc21` [8b, (2Z)-2-{5-Chloro-2-oxo-1-[2-(4-oxo-1,5-dihydropyrazolo[3,4-d]pyrimidin-1-yl)ethyl]-1,2-dihydro-3H-indol-3-ylidene}hydrazine-1-carbothioamide], the IC50 (A498 (kidney carcinoma)) was 14.1 µM, the “Selectivity index (SI) A498” value (A498 (kidney carcinoma)) was 2.45 and the IC50 [1] was 13.2 µM. The “Selectivity index (SI) HepG2” value [1] was 2.60, the IC50 [2] was 53.7 µM and the “Selectivity index (SI) MDA-MB-231” value [2] was 0.63. For the same compound, the IC50 (CDK6/Cyclin D3) was 0.0676 µM, the IC50 (VEGFR-2) was 0.0708 µM and the IC50 (xanthine oxidase (XO) [3]) was 21.9 µM.

In the case of `NC(=S)N/N=C1\C(=O)N(CCn2ncc3c(=O)[nH]cnc32)c2ccc(F)cc21` [8d, (2Z)-2-{5-Fluoro-2-oxo-1-[2-(4-oxo-1,5-dihydropyrazolo[3,4-d]pyrimidin-1-yl)ethyl]-1,2-dihydro-3H-indol-3-ylidene}hydrazine-1-carbothioamide], the IC50 (A498 (kidney carcinoma)) is reported as 105 µM and the IC50 [1] is reported as 25.1 µM.

Compound `NC(=S)N/N=C1\C(=O)N(CCn2cnc3c(N)ncnc32)c2ccc(F)cc21` [9d, (2Z)-2-{5-Fluoro-2-oxo-1-[2-(6-aminopurine-9-yl)ethyl]-1,2-dihydro-3H-indol-3-ylidene}hydrazine-1-carbothioamide] has an IC50 [1] of 56.2 µM.

With `Oc1ncnc2[nH]ncc12` [Allopurinol] the “Type of XO inhibition” value (xanthine oxidase (XO) [6]; Lineweaver–Burk plot) was “mixed”, the V max (xanthine oxidase (XO) [6]; inhibitor 0.1 μM) was 1.51 and the K m (xanthine oxidase (XO) [6]; inhibitor 0.1 μM) was 50. It also gave a V max (xanthine oxidase (XO) [6]; inhibitor 1 μM) of 1.33, a K m (xanthine oxidase (XO) [6]; inhibitor 1 μM) of 64 and a V max (xanthine oxidase (XO) [6]; inhibitor 10 μM) of 0.55. It also gave a K m (xanthine oxidase (XO) [6]; inhibitor 10 μM) of 51.

In the case of `CC(=O)c1c(C)c2cnc(Nc3ccc(N4CCNCC4)cn3)nc2n(C2CCCC2)c1=O` [Palbociclib], the “Cell cycle arrest phase” value (MV4-11 cell line [7]) is given as “cell cycle arrest at the G1 phase”.

`CNC(=O)c1cc(Oc2ccc(NC(=O)Nc3ccc(Cl)c(C(F)(F)F)c3)cc2)ccn1` [Sorafenib, reference compound] showed an IC50 (A498 (kidney carcinoma)) of 63.1 µM, an IC50 [1] of 44.7 µM and an IC50 [2] of 81.3 µM.
